AF4-AF9 inh: blocks AF4 peptide binding to human AF9; P42568; AlphaScreen, biotin-AF4 peptide binding to FLAG-AF9; inhibition, % at 10 µM; hit rate 0.47% among 350,000; AID 651704;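 active = every replicate reaching a set inhibition limit, whatever the replicate mean, cut at about 25% in these data; inconclusive = mean inhibition reaches that limit but some replicates miss it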;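 note: 0% = plate neutral control median and 100% = total signal loss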
Glyco luc inh: N-linked glycosylation inhibition. hit rate 0.23% among 360,000. reporter increase, % at 12.5 µM. AID 588692. D54 ERlucT glycosylation luciferase reporter, 24 h; percent of 100 nM tunicamycin response;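 active = mean luciferase reporter signal, scaled so untreated is 0 and the glycosylation-blocking control 100, at or above a set limit in every replicate; inconclusive = mean reaches the limit but not every replicate does; inactive = mean below the limit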;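 note: luciferase carries N-glycosylation sites so blocking glycosylation raises the light; 0% = median of neutral control wells and 100% = median of 100 nM tunicamycin wells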
FN deposit inh: fibronectin deposition inhibition | AH1F fibroblasts, Alexa488-fibronectin deposition fluorescence, overnight | hit rate 0.086% among 350,000 | inhibition, % at 12.6 µM;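 active = mean inhibition across replicates of 30% or more, regardless of how many single replicates reach that level; inconclusive = mean under 30% yet at least half of replicates reach 30%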;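 note: positive control wells lacked labelled fibronectin entirely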
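Material: AH1F fibroblast monolayer depositing Alexa488-labelled fibronectin into matrix | Input: 10000 AH1F cells/well | Medium: DMEM plus 2% serum, read in PBS | Reagent: Alexa488-fibronectin, 24 nM final in well | Compound dosing: One dose per compound, pinned | Schedule: 1 h adhesion, overnight exposure | Measured by: Fluorescence at 485 nm excitation, 525 nm emission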
RAD52 inh: inhibitors of human RAD52 DNA annealing. inhibition, % at 18.7 µM. P43351. AID 651710. hit rate 0.46% among 360,000. recombinant RAD52 DNA annealing, FRET fluorescence;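 active = every replicate showing at least 50% inhibition; inconclusive = mean inhibition at least 50% but not in every replicate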
Target sequence (P43351 whole entry, looked up): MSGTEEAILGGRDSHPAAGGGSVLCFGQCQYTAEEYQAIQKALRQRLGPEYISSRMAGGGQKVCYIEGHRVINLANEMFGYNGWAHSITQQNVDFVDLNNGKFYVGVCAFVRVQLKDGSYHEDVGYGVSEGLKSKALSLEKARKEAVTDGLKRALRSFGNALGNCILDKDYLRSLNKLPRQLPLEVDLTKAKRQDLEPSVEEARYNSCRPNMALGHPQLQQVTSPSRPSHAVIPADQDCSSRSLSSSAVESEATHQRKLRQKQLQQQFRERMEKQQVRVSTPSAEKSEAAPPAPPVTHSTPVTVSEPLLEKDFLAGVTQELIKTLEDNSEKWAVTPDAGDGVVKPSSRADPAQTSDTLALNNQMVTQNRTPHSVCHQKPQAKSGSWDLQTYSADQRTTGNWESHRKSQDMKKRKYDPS
NSD2 inh: NSD2 (human) methyltransferase inhibition; inhibition, % at 12.5 µM; NSD2 peptide methylation, AlphaScreen, 120 min; O96028; hit rate 0.54% among 310,000; AID 743445; in the data active = inhibition above about 50%
RAD54 branch: RAD54 (human) branch migration inhibition; RAD54 Holliday junction branch migration, FAM/BHQ fluorescence; inhibition, % at 10.4 µM; hit rate 0.14% among 360,000; AID 602329;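 active = mean normalized replicate activity at least 40 and at least half of replicates scoring 40 or more; inconclusive = only one of the two criteria met; inactive = mean below 40 and under half of replicates reaching 40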;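 note: 0% = median of neutral control wells and 100% = median of positive control wells; inhibitors cause a drop in the FAM fluorescence signal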
Active calls of the source: *; u = inconclusive; x = not tested or not shown; ! = not confirmed by another sample. In the library only some 1.2% were active in any assay of this set; here they are far more common.

SMILES	AF4-AF9 inh	Glyco luc inh	FN deposit inh	RAD52 inh	NSD2 inh	RAD54 branch
COc1ccc(S(=O)(=O)Nc2ccc3c(c2)CC(=O)N([C@@H](C)CO)C[C@H](C)[C@H](CN(C)S(=O)(=O)c2cccs2)O3)cc1	0	x	-1	2	x	-3
O=C(/C(=N/N=C/c1ccc(O)c(O)c1)c1ccccc1)c1ccccc1	35*	-1	10	-5	43	0
CCc1ccc(N2C(=O)Nc3ccccc3C2(O)C(=O)N2CCN(c3ccccn3)CC2)cc1 (centres undefined)	-1	38*	-9	-9	-1	2
C[C@@H]1CN([C@@H](C)CO)C(=O)CCCn2nncc2CO[C@H]1CN(C)C(=O)Nc1ccc(N2CCN(C)CC2)cc1	12	x	-16	58*!	x	6
CCN1C(=O)C(CC(=O)Nc2ccc(OC)cc2)N(CCCN2CCN(c3ccc(OC)cc3)CC2)C1=S (centres undefined)	28*	3	x	-21	7	10
O=C(CNC(=O)c1ccc(Br)o1)Nc1cccc(-c2cnc3ccccc3n2)c1	x	26*	x	x	-2	-5
COC(=O)c1c(NC(=O)CN2CCN(c3ccccc3Cl)CC2)sc(C)c1C	x	0	34*	x	-1	x
C[C@@H]1CN([C@H](C)CO)C(=O)c2cc(NC(=O)Nc3ccccc3)ccc2O[C@@H](C)CCCCO[C@H]1CN(C)Cc1ccc2c(c1)OCO2	19	x	-2	61*	x	-11
Cc1cccc([C@@H]2[C@@H]3C(=O)N(Cc4ccccc4)C(=O)[C@@H]3[C@]3(Cc4ccccc4)C(=O)N(c4cccc(F)c4)C(=O)N23)c1	1	34*	-9	-10	x	-5
COc1ccccc1N1CCN(Cc2cc3c(cc2Br)OCCO3)CC1	4	1	-3	-7	25	1
C[C@@H]1CCCCO[C@@H](CN(C)Cc2ccc3c(c2)OCO3)[C@@H](C)CN([C@@H](C)CO)C(=O)c2cc(NS(=O)(=O)c3ccc(Cl)cc3)ccc2O1	7	x	-4	58*!	x	0
Cc1noc(C)c1S(=O)(=O)Nc1ccc2c(c1)C(=O)N([C@H](C)CO)C[C@H](C)[C@@H](CN(C)S(=O)(=O)c1c(C)noc1C)OCCCC[C@H](C)O2	-6	x	2	-32	x	3
COc1ccc(Cl)cc1NC(=O)CN1CCN(S(=O)(=O)c2ccc(F)cc2)CC1	-1	-6	-15	0	-2	0
COc1ccccc1-n1nnnc1SCC(=O)NCC1(N2CCOCC2)CCCCC1	27*	2	5	-17	-1	-1
C[C@@H]1CN([C@H](C)CO)C(=O)CCCn2cc(nn2)CO[C@H]1CN(C)C(=O)Nc1ccc(N2CCN(C)CC2)cc1	1	x	-4	62*	x	8
O=C(Nc1cccc(O)c1)c1cccc(S(=O)(=O)N2CCCC2)c1	x	0	x	x	0	6
CC(C)c1ccc(S(=O)(=O)N2CCN(CC(=O)c3ccc(O)c(O)c3)CC2)cc1	-1	0	6	-15	96*	-2
C[C@@H]1CN([C@H](C)CO)S(=O)(=O)c2ccc(C#CC3CCCCC3)cc2O[C@@H]1CN(C)C(=O)Cc1ccncc1	4	x	x	-23	x	-4
COc1ccc2c3c([nH]c2c1)[C@H](CO)N(C(C)=O)CC31CCN(Cc2cc(-c3ccccc3)on2)CC1	30*	x	2	14	x	x
CC(Nc1nc(-c2cccnc2)nc2ccccc12)c1ccccc1 (centres undefined)	3	38*	3	-15	-1	-1
C[C@H](CO)N1C[C@H](C)[C@@H](CN(C)C(=O)Nc2ccc(N3CCN(C)CC3)cc2)OCc2cnnn2CCCC1=O	-2	1	6	55*!	x	-13
O=C1C(Nc2ccc(O)cc2)=C/C(=N/S(=O)(=O)c2cccs2)c2ccccc21	63*	-19	17	-9	x	x
CCOc1ccc2nc(SCC(=O)NC(=O)NCc3ccco3)sc2c1	x	0	x	x	-1	-7
O=C1CN(C(=O)CSc2nc3cc(Cl)ccc3c(=O)n2Cc2ccccc2)c2ccccc2N1	1	-7	x	-28	-1	x
NC(=O)C1CCN(c2nc(-c3cccc(N)c3)cs2)CC1	x	4	-5	x	x	4
SMILES	AF4-AF9 inh	Glyco luc inh	FN deposit inh	RAD52 inh	NSD2 inh	RAD54 branch
Clc1ccc(-c2cn3cc(Cl)ccc3n2)cc1	-3	-17	5	-1	-3	x
Cc1ccc(S/C=C\C(=O)c2ccccc2)cc1	1	47*	x	-2	x	x
CCOC(=O)c1c(NC(=O)/C=C/C(=O)O)sc(C)c1-c1ccc(C(C)(C)C)cc1	1	14	5	-15	69*	x
COc1ccc2c3c(n(C)c2c1)[C@@H](CO)N(C(=O)CN(C)C)CC31CCN(C(=O)CN(C)C)CC1	4	x	x	22	x	x
O=C(COC(=O)CNC(=O)c1ccc(Cl)c([N+](=O)[O-])c1)NNC(=O)c1cccs1	-2	1	-2	-2	0	-7
Cc1noc(C)c1NC(=O)Nc1cccc2c1O[C@@H](CN(C)C)[C@@H](C)CN([C@@H](C)CO)C2=O	-1	x	x	13	x	3
CNC[C@@H]1Oc2ccc(N)cc2C(=O)N(C)C[C@@H]1C	x	x	8	x	x	x
CC1=NN(c2ccccc2)C(=O)/C1=C/C=C/c1ccccc1	x	12	5	x	7	x
Cc1ccc(NC(=O)c2cc(S(=O)(=O)N(C)C)ccc2N2CCCC2)cc1S(=O)(=O)N(C)C	12	60*	6	-25	2	x
C[C@H]1CN([C@@H](C)CO)S(=O)(=O)c2ccc(/C=C/c3ccccc3)cc2O[C@H]1CN(C)CC1CC1	29*	x	-3	8	x	-3
CC(=O)n1c(-c2ccccc2)c(CO)c2ccccc21	-6	1	0	-10	x	-1
C[C@@H]1CCCCO[C@H](CN(C)C(=O)Nc2ccc(F)cc2)[C@H](C)CN([C@H](C)CO)C(=O)c2cc(NS(C)(=O)=O)ccc2O1	0	x	x	1	x	5
C[C@@H]1CCCCO[C@@H](CN(C)Cc2ccccc2)[C@H](C)CN([C@H](C)CO)C(=O)c2cc(NC(=O)NC3CCCCC3)ccc2O1	3	x	x	13	x	2
C[C@@H]1CN([C@H](C)CO)C(=O)c2cc(NC(=O)Nc3ccc4c(c3)OCO4)ccc2O[C@@H](C)CCCCO[C@H]1CN(C)Cc1ccc2c(c1)OCO2	39*	x	2	17	x	6
COc1ccc(Oc2c(OC)cc([N+](=O)[O-])c3ncccc23)cc1	9	-3	x	-16	5	0
CN1CCSc2ccc(C(=O)NCc3ccccc3F)cc21	4	-1	-2	-16	x	3
CN(C)Cc1ccccc1Sc1cccc2ccccc12	-3	-2	0	5	10	x

Compound activity deposited in PubChem BioAssay by Broad Institute.
